In ChEMBL document CHEMBL1135628, “Potent and long-acting corticotropin releasing factor (CRF) receptor 2 selective peptide competitive antagonists” (J Med Chem, 2002) one finds IC50 data, which are given here for one compound.

Assay [1] concerns the target Corticotropin-releasing factor receptor 2 (Mus musculus) (UniProt Q60748). Kind of assay: Inhibition of recombinant mouse corticotropin releasing factor receptor 2 beta (CRF2beta) assayed using nonselective [125I]-labeled agonist [Tyr0,Glu1,Nle17]-sauvagine as radioligand.
In assay [2] the target is T1, Corticotropin-releasing factor receptor 1 (Homo sapiens, UniProt P34998).
T1 sequence (P34998 whole entry): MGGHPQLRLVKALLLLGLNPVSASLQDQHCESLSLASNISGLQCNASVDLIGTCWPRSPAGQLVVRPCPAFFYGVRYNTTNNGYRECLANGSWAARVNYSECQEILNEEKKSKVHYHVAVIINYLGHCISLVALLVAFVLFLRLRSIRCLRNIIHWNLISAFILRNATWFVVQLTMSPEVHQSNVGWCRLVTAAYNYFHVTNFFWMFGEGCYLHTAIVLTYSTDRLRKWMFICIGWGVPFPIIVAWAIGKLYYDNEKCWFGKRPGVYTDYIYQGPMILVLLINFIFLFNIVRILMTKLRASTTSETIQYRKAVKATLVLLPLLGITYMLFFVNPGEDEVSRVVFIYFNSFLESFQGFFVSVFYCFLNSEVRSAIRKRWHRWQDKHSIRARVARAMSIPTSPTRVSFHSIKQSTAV
The assay can be described thus: Inhibition of recombinant corticotropin releasing factor receptor 1 assayed using nonselective [125I]-labeled agonist [Tyr0,Glu1,Nle17]-sauvagine. The procedure, abridged: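 Crude plasma membranes from stable CHO lines expressing hCRF1 or mCRF2β, stored in 10% sucrose at -80 °C. Incubated 90 min at room temperature, then washed and filtered. IC50 taken from one representative assay, repeated at least twice.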

Usually IC50 stands for the point on the concentration scale where inhibition reaches its midpoint.

Chain of Corticotropin-releasing factor receptor 2 (Mus musculus) (Q60748 whole entry, looked up): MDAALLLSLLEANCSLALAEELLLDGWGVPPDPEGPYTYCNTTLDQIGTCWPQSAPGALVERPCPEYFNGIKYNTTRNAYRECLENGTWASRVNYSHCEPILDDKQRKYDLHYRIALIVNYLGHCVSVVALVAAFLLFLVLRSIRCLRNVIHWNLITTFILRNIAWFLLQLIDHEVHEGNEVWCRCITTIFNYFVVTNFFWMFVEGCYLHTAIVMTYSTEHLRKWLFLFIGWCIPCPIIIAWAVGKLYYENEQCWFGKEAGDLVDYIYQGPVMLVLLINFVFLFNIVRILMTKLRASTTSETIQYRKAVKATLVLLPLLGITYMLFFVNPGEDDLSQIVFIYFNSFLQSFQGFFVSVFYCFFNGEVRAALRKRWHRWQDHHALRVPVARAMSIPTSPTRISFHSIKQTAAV

Consider `CCCC[C@H](NC(=O)[C@H](CCCCN)NC(=O)[C@H](CCCN=C(N)N)NC(=O)[C@H](CC(C)C)NC(=O)[C@](C)(CC(C)C)NC(=O)[C@H](Cc1c[nH]cn1)NC(=O)[C@@H](Cc1ccccc1)NC(=O)[C@H](CO)NC(=O)[C@H](CC(C)C)NC(=O)[C@H](CC(=O)O)NC(C)=O)C(=O)N[C@H](C(=O)N[C@@H](CCC(=O)O)C(=O)N[C@H](C(=O)N[C@@H](CCC(=O)O)C(=O)N[C@@H](CCCCN)C(=O)N[C@@H](CCC(N)=O)C(=O)N[C@@H](CCC(=O)O)C(=O)N[C@@H](CCCCN)C(=O)N[C@@H](CCC(=O)O)C(=O)N[C@@H](CCCCN)C(=O)N[C@@H](CCC(N)=O)C(=O)N[C@@H](CCC(N)=O)C(=O)N[C@H]1CCC(=O)NCCCC[C@@H](C(=O)N[C@@H](CCCN=C(N)N)C(=O)N[C@@H](CC(C)C)C(=O)N[C@@H](CC(C)C)C(=O)N[C@@H](CC(C)C)C(=O)N[C@@H](CC(=O)O)C(=O)N[C@@](C)(CC(C)C)C(=O)N[C@H](C(N)=O)[C@@H](C)CC)NC(=O)[C@H](CC(N)=O)NC(=O)[C@H](C)NC1=O)[C@@H](C)CC)[C@@H](C)CC`, for which the figures for the IC50 in assay [1] and in assay [2] were 81 nM and over 500 nM, respectively.
